Source: ChEMBL document CHEMBL1641440, “Virtual screening based identification of novel small-molecule inhibitors targeted to the HIV-1 capsid” (Bioorg Med Chem, 2011)
Active and inactive are the calls of the source. The rule behind the calls is not given here.

What was measured:
[1] = tested on: Human immunodeficiency virus 1; experiment: Antiviral activity against HIV1 3B infected in human MT2 cells assessed as inhibition of viral p24 antigen production after 4 days by ELISA; type: functional, organism-based; conditions: Human immunodeficiency virus 1, 3B, MT2, 96 h
Outline: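 MT-2 cells (1 × 10^4) infected with HIV-1 IIIB at 100 TCID50 (0.01 MOI) in RPMI 1640/10% FBS with graded inhibitor concentrations overnight; medium then replaced with fresh medium containing freshly prepared compound. On day 4 supernatant mixed 1:1 with 5% Triton X-100 and p24 measured by ELISA; IC50 = concentration giving 50% reduction in p24 production. Mean ± SD.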

MT2 = experiment: Cytotoxicity against human MT2 cells after 4 days by XTT assay; type: cell-based; conditions: mt2, 96 h
Outline: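 XTT assay run in parallel with the MT-2 antiviral assay, with medium in place of virus. Graded compound added to an equal volume of MT-2 cells (1 × 10^5 cells/mL), 37 °C for 4 days. Formazan read at 450 nm (reference 620 nm) 4 h after XTT addition; CC50 = concentration giving 50% cytotoxicity.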

[2] = tested on: Human immunodeficiency virus 1; conditions: 3B, MT2, 1 ug/mL
[3] = target: Structural capsid protein (Human immunodeficiency virus 1) (UniProt Q76129); experiment: Binding affinity to HIV1 capsid protein assessed as decrease in formation of mature-like particles after 30 mins by electron microscopy
Sequence of Structural capsid protein (Human immunodeficiency virus 1) (Q76129 as listed by the source): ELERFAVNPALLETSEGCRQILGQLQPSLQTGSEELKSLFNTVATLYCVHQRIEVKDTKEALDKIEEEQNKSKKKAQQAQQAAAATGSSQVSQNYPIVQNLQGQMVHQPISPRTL
Outline: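 Purified CA at 50 μM in Na2HPO4 buffer pH 8.0, without RNA, was incubated with inhibitor at 0.5 to 5 molar equivalents for 30 min at 4 °C. It was then dialysed overnight at 4 °C in the same buffer plus 100 mM NaCl. Samples were spotted on poly-L-lysine-treated grids, negatively stained with uranyl acetate and imaged by EM at 80 kV for tube-shaped particles.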

[4] = Selectivity index, ratio of CC50 for human MT2 cells to IC50 for HIV1 3B infected in human MT2 cells; type: functional
Outline: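 IC50: MT-2 cells infected with HIV-1 IIIB (100 TCID50, 0.01 MOI) overnight with graded compound, then medium refreshed with compound; day-4 p24 measured by ELISA. […] Ratio is CC50/IC50.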

[5] = tested on: Human immunodeficiency virus 1; experiment: Antiviral activity against HIV1 MN infected in human MT2 cells assessed as inhibition of viral p24 antigen production after 4 days by ELISA; type: functional, organism-based; conditions: Human immunodeficiency virus 1, MN, MT2, 96 h
Outline: (§1)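 MT-2 cells (1 × 10^4) were infected at 100 TCID50 (0.01 MOI) in RPMI 1640 with 10% FBS, with or without graded inhibitor concentrations, overnight. Medium was then replaced with fresh inhibitor-containing medium. On day 4, supernatant was mixed 1:1 with 5% Triton X-100 and p24 was measured by ELISA. IC50 is the concentration giving 50% reduction in p24.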

[6] = tested on: Human immunodeficiency virus 1; experiment: Antiviral activity against HIV1 SF2 infected in human MT2 cells assessed as inhibition of viral p24 antigen production after 4 days by ELISA; type: functional, organism-based; conditions: Human immunodeficiency virus 1, SF2, MT2, 96 h; outline: as §1
[7] = tested on: Human immunodeficiency virus 1; experiment: Antiviral activity against HIV1 RF infected in human MT2 cells assessed as inhibition of viral p24 antigen production after 4 days by ELISA; type: functional, organism-based; conditions: Human immunodeficiency virus 1, RF, MT2, 96 h; outline: as §1
[8] = tested on: Human immunodeficiency virus 1; experiment: Antiviral activity against HIV1 BaL infected in human PBMC assessed as inhibition of viral p24 antigen production after 4 days by ELISA; type: functional, organism-based; conditions: Human immunodeficiency virus 1, BaL, 96 h
[9] = tested on: Human immunodeficiency virus 1; experiment: Antiviral activity against HIV1 89.6 infected in human PBMC assessed as inhibition of viral p24 antigen production after 4 days by ELISA; type: functional, organism-based; conditions: Human immunodeficiency virus 1, 89.6, 96 h
[10] = tested on: Human immunodeficiency virus 1; experiment: Antiviral activity against azidothymidine-resistant HIV1 SF2 infected in human MT2 cells assessed as inhibition of viral p24 antigen production after 4 days by ELISA; type: functional, organism-based; conditions: Human immunodeficiency virus 1, MT2, 96 h; outline: as §1
[11] = tested on: Human immunodeficiency virus 1; experiment: Antiviral activity against protease-resistant HIV1 RF/L-323-12-3 infected in human MT2 cells assessed as inhibition of viral p24 antigen production after 4 days by ELISA; type: functional, organism-based; conditions: Human immunodeficiency virus 1, RF/L-323-12-3, MT2, 96 h; outline: as §1
[12] = tested on: Human immunodeficiency virus 1; experiment: Antiviral activity against HIV1 3B infected in human MT2 cells assessed as inhibition of viral p24 antigen production at 5 uM after 4 days by ELISA; type: functional, organism-based
[13] = tested on: Human immunodeficiency virus 1; experiment: Antiviral activity against primary HIV1 isolate RU570 infected in human PBMC assessed as inhibition of viral p24 antigen production after 7 days by ELISA; conditions: Human immunodeficiency virus 1, isolate RU570, 168 h
[14] = tested on: Human immunodeficiency virus 1; experiment: Antiviral activity against primary HIV1 isolate BCF02 infected in human PBMC assessed as inhibition of viral p24 antigen production after 7 days by ELISA; conditions: Human immunodeficiency virus 1, isolate BCF02, 168 h
[15] = tested on: Human immunodeficiency virus 1; experiment: Antiviral activity against primary HIV1 isolate 94UG103 infected in human PBMC assessed as inhibition of viral p24 antigen production after 7 days by ELISA; conditions: Human immunodeficiency virus 1, isolate 94UG103, 168 h
[16] = tested on: Human immunodeficiency virus 1; experiment: Antiviral activity against primary HIV1 isolate 92US657 infected in human PBMC assessed as inhibition of viral p24 antigen production after 7 days by ELISA; conditions: Human immunodeficiency virus 1, isolate 92US657, 168 h
[17] = tested on: Human immunodeficiency virus 1; experiment: Antiviral activity against primary HIV1 isolate 93IN101 infected in human PBMC assessed as inhibition of viral p24 antigen production after 7 days by ELISA; conditions: Human immunodeficiency virus 1, isolate 93IN101, 168 h
[18] = tested on: Human immunodeficiency virus 1; experiment: Antiviral activity against primary HIV1 isolate 92UG024 infected in human PBMC assessed as inhibition of viral p24 antigen production after 7 days by ELISA; conditions: Human immunodeficiency virus 1, isolate 92UG024, 168 h
[19] = tested on: Human immunodeficiency virus 1; experiment: Antiviral activity against primary HIV1 isolate 93BR020 infected in human PBMC assessed as inhibition of viral p24 antigen production after 7 days by ELISA; conditions: Human immunodeficiency virus 1, isolate 93BR020, 168 h

| IC50 [1] [µM] | SMILES | CC50 (MT2) [µM] | also measured |
| --- | --- | --- | --- |
| > 38.9 | Cc1ccc2[nH]c(=O)c(CN(CC3CCCO3)C(=O)c3ccc(Cl)cc3)cc2c1 (stereo not given) |  |  |
| 4.23 | Cc1ccccc1C(=O)N(Cc1ccco1)Cc1cc2cccc(C)c2[nH]c1=O | > 64.7 |  |
| > 23.6 | Cc1ccc2[nH]c(=O)c(CN(Cc3ccco3)C(=O)c3ccc(Cl)c(O)c3)cc2c1 |  |  |
| 12.3 | CCc1ccc2[nH]c(=O)c(CN(Cc3ccco3)C(=O)c3cccs3)cc2c1 | > 127 |  |
| 9.27 | Cc1ccc2[nH]c(=O)c(CN(Cc3ccc(Cl)cc3)C(=O)c3cn4cccc(C)c4n3)cc2c1 | 44.5 |  |
| > 24.8 | COc1ccc(C(=O)N(Cc2ccco2)Cc2cc3cc(C)ccc3[nH]c2=O)cn1 |  |  |
| 12.4 | Cc1ccc2cc(CN(Cc3ccco3)C(=O)c3cccc(F)c3)c(=O)[nH]c2c1 | > 51.2 |  |
| 5.8 | Cc1ccc2[nH]c(=O)c(CN(Cc3ccc4c(c3)OCO4)C(=O)c3ccccc3)cc2c1 | > 117 |  |
| 5 | CCOc1ccc(C(=O)N(Cc2cccs2)Cc2cc3cc(C)ccc3[nH]c2=O)cc1 | 12.7 |  |
| > 16.8 | Cc1ccc2cc(CN(Cc3ccco3)C(=O)c3ccccc3)c(=O)[nH]c2c1 |  |  |
| 8.2 | Cc1ccc2[nH]c(=O)c(CN(Cc3ccco3)C(=O)c3ccc(F)c(Cl)c3)cc2c1 | > 23.5 |  |
| > 14.6 | Cc1ccc2cc(CN(Cc3ccco3)C(=O)c3ccc(C(C)(C)C)cc3)c(=O)[nH]c2c1 |  |  |
| 9.28 | Cc1ccc2[nH]c(=O)c(CN(Cc3ccco3)C(=O)c3ccccc3)cc2c1 | > 67.1 |  |
| 11.8 | Cc1ccc2[nH]c(=O)c(CN(Cc3cccs3)C(=O)c3cccs3)cc2c1 | > 64 |  |
| 30 | Cc1cc(=O)n2c3ccccc3n(C[C@H](O)CN3CCOCC3)c2c1C#N | > 34.1 |  |
| 3.59 | Cc1cccc2cc(CN(Cc3ccccc3)C(=O)c3cccc(Cl)c3)c(=O)[nH]c12 | > 60 |  |
|  | c1cc(CN2CCCNCCNCCCNCC2)ccc1CN1CCCNCCNCCCNCC1 |  | inhibition [2]: Active |
| 2.16 | Cc1ccc2[nH]c(=O)c(CN(Cc3ccco3)C(=O)c3ccc(Br)cc3)cc2c1 | > 55.4 |  |
| > 23.6 | Cc1ccc2[nH]c(=O)c(CN(Cc3ccco3)C(=O)c3ccc(O)c(Cl)c3)cc2c1 |  |  |
| > 21.9 | Cc1ccc2[nH]c(=O)c(CN(Cc3ccco3)C(=O)c3cc(Cl)c(O)c(Cl)c3)cc2c1 |  |  |
| 9.2 | Cc1ccc2[nH]c(=O)c(CN(Cc3ccco3)C(=O)c3ccc(Cl)c(Cl)c3)cc2c1 | 70.7 |  |
| > 26.6 | Cc1ccc2[nH]c(=O)c(CN(Cc3ccco3)C(=O)c3cnn(C)c3)cc2c1 |  |  |
| 3.09 | Cc1ccc2[nH]c(=O)c(CN(Cc3ccccc3)C(=O)c3ccco3)cc2c1 | > 67.1 |  |

| IC50 [1] [µM] | SMILES | CC50 (MT2) [µM] | also measured |
| --- | --- | --- | --- |
| > 15 | COc1ccc(C(=O)N(Cc2ccco2)Cc2cc3ccc(C)cc3[nH]c2=O)cc1 |  |  |
| > 25.2 | Cc1ccc2[nH]c(=O)c(CN(Cc3ccco3)C(=O)c3ccc(C#N)cc3)cc2c1 |  |  |
| > 16.7 | Cc1ccc2[nH]c(=O)c(CN(Cc3ccco3)C(=O)c3cccnc3)cc2c1 |  |  |
| 6.1 | COc1ccc2[nH]c(=O)c(CN(Cc3cccs3)C(=O)C3CCCCC3)cc2c1 | > 48 |  |
| > 16.5 | Cc1cccc2cc(CN(Cc3ccco3)C(=O)c3cccs3)c(O)nc12 | > 66.1 |  |
| 7.1 | Cc1ccc2[nH]c(=O)c(CN(Cc3ccco3)C(=O)c3ccc(Cl)c(N4CCCCC4)c3)cc2c1 | > 20.4 |  |
| 7.25 | Cc1cccc2cc(CN(Cc3ccco3)C(=O)c3ccccc3F)c(=O)[nH]c12 | > 64 |  |
| 6.4 | Cc1ccc(CN(Cc2cc3cc(C)ccc3[nH]c2=O)C(=O)c2ccco2)cc1 | > 19.8 |  |
| > 24.5 | Cc1ccc2[nH]c(=O)c(CN(Cc3ccco3)C(=O)CN3CCN(C)CC3)cc2c1 |  |  |
| 4.7 | Cc1ccc2[nH]c(=O)c(CN(Cc3ccco3)C(=O)c3ccc(F)c(F)c3)cc2c1 | > 24.5 |  |
| > 16.2 | Cc1ccc(C(=O)N(Cc2ccco2)Cc2cc3ccc(C)cc3[nH]c2=O)cc1 |  |  |
| 4.02 | Cc1cccc2cc(CN(Cc3ccco3)C(=O)c3ccccc3)c(=O)[nH]c12 | > 67.1 |  |
| > 22.1 | Cc1ccc2[nH]c(=O)c(CN(Cc3ccco3)C(=O)c3ccc(S(N)(=O)=O)cc3)cc2c1 |  |  |
| > 13 | COc1ccc2[nH]c(=O)c(CN(Cc3ccco3)C(=O)c3ccc(Br)cc3)cc2c1 |  |  |
| > 27.5 | Cc1ccc2[nH]c(=O)c(CN(Cc3ccco3)C(=O)C(F)(F)F)cc2c1 |  |  |
| 2.67 | Cc1ccc(C(=O)N(Cc2ccco2)Cc2cc3cccc(C)c3[nH]c2=O)cc1 | 9.2 |  |
| 11.7 | Cc1ccc2[nH]c(=O)c(CN(Cc3cccs3)C(=O)C3CCCCC3)cc2c1 | > 63.4 |  |
| 7.87 | COc1ccc2[nH]c(=O)c(CN(Cc3ccco3)C(=O)c3ccc(C)cc3)cc2c1 | > 31 |  |
| > 25.6 | Cc1ccc2[nH]c(=O)c(CN(Cc3ccco3)C(=O)c3ccc(F)cc3)cc2c1 |  |  |
| > 12.9 | Cc1ccc2[nH]c(=O)c(CN(Cc3cccs3)C(=O)c3ccccc3)cc2c1 |  |  |
| > 13.9 | CCc1ccc2[nH]c(=O)c(CN(Cc3ccco3)C(=O)c3ccccc3)cc2c1 |  |  |
| 7.9 | COc1ccc2[nH]c(=O)c(CN(Cc3cccs3)C(=O)c3cccc(C)c3)cc2c1 | 25 |  |
| > 24.1 | Cc1ccc2[nH]c(=O)c(CN(Cc3ccco3)C(=O)c3ccc(N(C)C)cc3)cc2c1 |  |  |

| SMILES | IC50 [1] [µM] | CC50 (MT2) [µM] | also measured |
| --- | --- | --- | --- |
| Cc1ccc2[nH]c(=O)c(CN(Cc3ccco3)C(=O)c3ccc(Cl)cc3)cc2c1 | 1.06 |  | inhibition [3]: Dose-dependent effect; Selectivity Index [4]: >60; IC50 [5]: 2.88 µM; IC50 [6]: 2.43 µM; IC50 [7]: 1.64 µM; IC50 [8]: 4.22 µM; IC50 [9]: 6.17 µM; IC50 [10]: 5.77 µM; IC50 [11]: 1.18 µM; inhibition [12]: Active; IC50 [13]: 2.84 µM; IC50 [14]: 6.07 µM; IC50 [15]: 3.93 µM; IC50 [16]: 5.46 µM; IC50 [17]: 2.7 µM; IC50 [18]: 2.57 µM; IC50 [19]: 4.18 µM |
| COc1ccc2nc(O)c(CN(Cc3ccco3)C(=O)c3ccccc3)cc2c1 | > 25.7 |  |  |
